Hits are enriched below; roughly 3.7% of the tested compounds scored in any of these assays.
GASC-1 inh – inhibitors of human GASC-1 (JMJD2C) demethylase | 0.069% of 330,000 active | inhibition, % at 2.35 µM | Q9H3R0 | GST-JMJD2C(1-420) H3K9me3 demethylation, DELFIA europium | AID 2099;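 active = more than half of a compound's replicate wells show inhibition beyond 50%, single wells judged on their own value; inconclusive = some, but no more than half, of replicates pass 50% inhibition; inactive = no replicate passes 50% inhibition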;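 also: signal counts dimethyl H3K9 product captured on neutravidin plate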
SR-BI DiI inh – blocks mouse SR-BI lipid uptake from DiI-HDL; Q61009; inhibition, % at 12.5 µM; AID 488896; 0.96% of 320,000 active; ldlA[mSR-BI] CHO cells, DiI-HDL uptake fluorescence, 3 h;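 active = mean replicate inhibition of at least 70% and a set share of replicates each scoring 70 or more; inconclusive = meets just one of the two criteria; inactive = fails both criteria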
AHR act – activators of human aryl hydrocarbon receptor; P35869; AHR-responsive luciferase reporter cells, luminescence; activation, % at 5 µM; 2.5% of 320,000 active; in the data active = activation above about 47%
Target sequence (P35869 whole entry, looked up): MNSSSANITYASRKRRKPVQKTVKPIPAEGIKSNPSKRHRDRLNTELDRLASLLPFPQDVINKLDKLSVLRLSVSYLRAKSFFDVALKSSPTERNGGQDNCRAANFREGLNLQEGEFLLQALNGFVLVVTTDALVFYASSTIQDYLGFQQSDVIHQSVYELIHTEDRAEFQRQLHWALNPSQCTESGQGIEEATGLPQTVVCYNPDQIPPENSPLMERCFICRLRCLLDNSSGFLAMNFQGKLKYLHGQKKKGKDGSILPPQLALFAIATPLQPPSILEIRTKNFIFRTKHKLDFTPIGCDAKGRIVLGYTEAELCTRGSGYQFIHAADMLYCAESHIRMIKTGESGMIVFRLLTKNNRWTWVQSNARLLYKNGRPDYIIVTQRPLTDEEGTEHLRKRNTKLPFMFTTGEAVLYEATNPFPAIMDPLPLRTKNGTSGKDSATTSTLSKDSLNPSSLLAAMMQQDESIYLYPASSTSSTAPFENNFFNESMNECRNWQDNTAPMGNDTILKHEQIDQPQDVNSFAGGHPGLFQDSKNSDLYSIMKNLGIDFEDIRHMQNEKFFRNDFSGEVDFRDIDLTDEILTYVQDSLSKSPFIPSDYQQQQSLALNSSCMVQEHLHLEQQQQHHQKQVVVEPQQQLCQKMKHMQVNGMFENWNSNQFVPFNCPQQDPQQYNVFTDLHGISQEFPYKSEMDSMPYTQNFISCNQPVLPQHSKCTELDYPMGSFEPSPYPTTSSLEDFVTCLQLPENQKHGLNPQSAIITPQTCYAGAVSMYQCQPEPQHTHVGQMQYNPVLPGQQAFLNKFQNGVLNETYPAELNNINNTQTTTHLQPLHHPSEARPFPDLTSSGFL
GAA850 FXN act – increases GAA850 frataxin promoter reporter activity | HEK293 lucGAA850 FXN promoter luciferase reporter, 24 h; percent of 10 µM SAHA response | activation, % at 6 µM | 0.56% of 360,000 active;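 active = activation above the average of all compounds screened plus 3 SD, cutoff fixed separately per campaign, cut at about 7.5% in these data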
SR-BI uptake up – enhances SR-BI lipid uptake from DiI-HDL; CHO ldlA[mSR-BI] cells, DiI-HDL uptake fluorescence, 3 h; 100 = double the neutral-control signal; activation, % at 12.5 µM; 0.096% of 320,000 active; AID 504775;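 active = mean replicate activation of at least 60% and every replicate at or above 60%; inconclusive = mean or all-replicate condition met, but not both; inactive = mean below 60% and not all replicates reaching 60%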
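Test system: SR-BI-overexpressing, LDLR-lacking CHO cells; Also added: labelled HDL, 10 µg/mL; Measured by: bottom-read cell fluorescence after medium removal, ex 550/em 595 nm; Timing: 3 h uptake period with compound, 37 °C; Buffer or medium: F12, 0.5% BSA, 25 mM HEPES; Doses: single compound concentration, delivered by pin transfer.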
A number is an active result; . = inactive; ? = inconclusive; / = no result given.

SMILES	GASC-1 inh	SR-BI DiI inh	AHR act	GAA850 FXN act	SR-BI uptake up
COc1ccc(C(=O)Oc2cc(C)[nH]c(=O)c2[N+](=O)[O-])c(OC)c1	.	.	.	.	.
COc1ccccc1/C=N\N=C(\N)c1ccccn1	.	.	71	.	.
CCNC(=S)NNC(=O)c1ccccc1OC(F)F	.	.	.	.	.
C[C@H](CO)N1C[C@H](C)[C@@H](CN(C)C(=O)Nc2ccc3c(c2)OCO3)Oc2c(NC(=O)Cc3ccccc3)cccc2C1=O	/	.	.	.	.
O=C(NC(=S)Nc1cccc(Cl)c1Cl)C1CC1	.	.	52	.	.
O=C(N/N=C/c1c(O)ccc2ccccc12)c1cccc(C(F)(F)F)c1	.	137	.	.	.
CC(=O)Nc1ccc(S(=O)(=O)N2CCN=C2SCc2ccc([N+](=O)[O-])cc2)cc1	.	.	.	.	.
COc1cc2c(cc1OC)CN(C(=O)CSc1ccc(F)cc1)CC2	.	.	.	.	.
c1ccc(-c2nc(-c3ccccn3)no2)cc1	.	.	.	.	.
CC(=O)OCC(=O)C1(O)CCC2C3CC(C)C4=CC(=O)C=CC4(C)C3=CCC21C (stereo not drawn)	/	.	/	.	.
CC(C)CCN(C(=O)C1=COCCO1)c1c(N)n(Cc2ccccc2)c(=O)[nH]c1=O	75	.	.	.	.
O=C(O)CC(C(=O)Nc1ccc(F)cc1)C1CCCO1 (stereo not drawn)	.	/	.	.	/
CCC(C(=O)NC1CCCC1)n1nc(C)n2c(cc3occc32)c1=O (stereo not drawn)	.	.	.	.	.
Cc1[nH]c2ccccc2c1/C=N/NC(=O)c1cc(-c2ccncc2)nc2ccccc12	.	.	56.6	.	.
c1cncc(CNc2ncnc3ccc(-c4ccc5c(c4)OCO5)cc23)c1	/	.	53	.	.
COc1cc(C(=O)Oc2ccccc2/C=N/NC(=O)c2ccc(C)c(Cl)c2)cc(OC)c1OC	.	115	.	.	.
O=C1CCC(C(=O)OCC(=O)N2N=C3/C(=C/c4ccccc4)CCCC3C2c2ccccc2)N1 (stereo not drawn)	.	.	72.7	.	.
CNC(=O)Cn1nc(C)c(S(=O)(=O)N2CCOCC2)c1C	.	.	.	.	.
CCCNC(=O)[C@H]1N2C(=O)c3c(ccc(OC)c3OC)C2SC1(C)C (stereo partly drawn)	.	.	.	.	.
CCOC(=O)Cc1csc(N/N=C\c2ccccc2OC)n1	.	.	51	.	.
COc1cc(C2Nc3ccccc3NC3=C2C(=O)CC(C)(C)C3)cc(OC)c1OC(C)=O (stereo not drawn)	.	.	.	.	.
CCOC(=O)c1sc(NC(=O)COC(=O)CNC(=O)C2CCCCC2)c(C(=O)OCC)c1C	.	.	.	.	.
Cc1ccc(C)n1-c1ccc(-c2nnco2)cc1	.	.	.	.	.
COc1ccc(Br)cc1/C=N/NC(=O)c1cccnc1	.	.	.	.	.
Oc1ccccc1-c1nc2cnccn2c1Nc1ccc2c(c1)OCCO2	.	.	.	.	.
SMILES	GASC-1 inh	SR-BI DiI inh	AHR act	GAA850 FXN act	SR-BI uptake up
CC(C)(C)c1cc(N)n2nc(C(C)(C)C)cc2n1	.	.	.	.	.
CC(=O)Nc1nc2c(F)cccc2s1	.	.	.	.	.
OCCCNc1cc(-c2ccnc(Nc3cccc(Cl)c3)n2)ccn1	.	81.6	.	.	.
O=C(CCCSCCCC(=O)NN=Cc1ccccc1)NN=Cc1ccccc1	/	.	/	.	.
CCOC(=O)c1[nH]c2cc3c(cc2c1NC(=O)CN1CCC2(CC1)OCCO2)OCO3	.	.	62.0	.	.
CCCOc1ccc(C(O)(CCN2CCCCC2)c2ccccc2OC)cc1 (stereo not drawn)	.	.	.	.	.
COc1cc2c(cc1OC)C(c1ccc(-c3cc(Cl)ccc3Cl)o1)=NCC2	.	?	.	.	.
O=C(N/N=C/c1ccccc1OC(F)F)c1cc(-c2ccncc2)nc2ccccc12	.	90	.	.	.
OC(C#CCN1CCCCC1)(c1ccccc1)c1ccccc1	.	.	.	.	.
COc1ccccc1N=C1NC(=O)/C(=C/c2ccc(N(C)C)cc2)S1	.	.	65	.	.
COc1cc(OC)cc(C(=O)NC(=S)NCc2ccco2)c1	.	.	64	.	.
Cc1ccc(OCC(=O)N/N=C\c2c(C)n(C)c3ccccc23)c([N+](=O)[O-])c1	.	.	60.5	.	.
COC(=O)CS(=O)(=O)c1cccc2cccnc12	?	.	.	.	.
COc1ccccc1Nc1nc(N)nc(-c2oc3ccccc3c2C)n1	.	.	.	.	.
COc1ccc(Nc2cc(C)nc3ncnn23)cc1Cl	.	.	68	.	.
CC(Oc1ccc(F)cc1Br)c1nc2ccccc2c(=O)[nH]1 (stereo not drawn)	.	.	.	.	.
O=C(Nc1ccc2c(c1)C(=O)NC2=O)c1ccccc1	.	.	.	.	.
NC(=O)c1cnn2c(-c3ccc(Cl)cc3Cl)ccnc12	.	.	.	.	.
NC(=O)c1ccccc1N/C=C/C(=O)c1cccs1	.	/	.	.	/
O=S(=O)(Nn1c(O)c(C=C2N=c3ccccc3=N2)sc1=S)c1ccccc1	.	/	.	.	/
Cc1c(/C=N/NC(=O)c2ccc(O)cc2)c2ccccn2c1C(=O)c1ccc(F)cc1	.	.	.	.	.
Cc1nc(N/N=C/c2ccc(O)cc2)c2cnn(-c3ccccc3)c2n1	.	75	.	.	.
Cc1cc(C)n(CCC(=O)N/N=C/c2c(O)ccc3ccccc23)n1	.	/	62	.	/
O=C(COc1ccccc1)Nc1c2c(nn1-c1ccccc1)CS(=O)C2 (stereo not drawn)	.	.	56	.	.
Cc1ccc(N=Nc2c(N)nn(-c3ccccc3)c2N)cc1	.	.	.	.	.
SMILES	GASC-1 inh	SR-BI DiI inh	AHR act	GAA850 FXN act	SR-BI uptake up
Cc1cccc(C(=O)NCCNc2nc3cc(C)c(C)cc3cc2C)c1	.	.	.	.	.
N#CC(C#N)=C/C=C(\Nc1ccc(Cl)cc1)c1ccc(Cl)cc1	.	.	120.4	.	.
CCc1n[nH]c(=S)n1/N=C/c1cc(Br)c(OC)cc1OC	.	.	76.5	.	.
COc1ccccc1NC(=O)NNC(=O)c1cc2ccccc2cc1O	.	93.7	.	.	.
Cc1nc2c(-c3ccccc3)cnn2c(N)c1-c1ccccc1	.	.	/	.	.
COc1cc(OC)c(C2=NOC(C(=O)N3CCCc4ccccc43)C2)cc1Cl (stereo not drawn)	.	81.4	.	.	.
Cc1cc(C)nc(NC(=S)Nc2cccc(F)c2)c1	.	.	48	.	.
COc1ccc(NC(=S)N2CCN(CCN3C(=O)c4cccc5cccc(c45)C3=O)CC2)cc1	.	?	97	.	.
NC(=O)Cn1cc(C(=O)COc2ccccc2)c2ccccc21	.	/	75	/	/
O=[N+]([O-])c1cc2no[n+]([O-])c2cc1N1CCCCC1	/	.	/	.	.
COc1cc2c(cc1NC(=O)COc1ccccc1OC)oc1ccccc12	.	.	.	.	.
CCCN=C(Nc1ccc(Cl)cc1)c1cccnc1	.	.	118	.	.
